ChEMBL document CHEMBL1126865, “Structure-activity relationship within a series of pyrazolidinone antibacterial agents. 2. Effect of side-chain modification on in vitro activity and pharmacokinetic parameters” (J Med Chem, 1993)
In brackets after ≈: the same amount, converted by molar mass.

What was measured:
[1] = Plasma half-life in monkey after intravenous administration; assay type: ADME, organism-based; settings: simiiformes
Summary of the method: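 Male rhesus monkeys (n = 3) dosed iv at 30 mg/kg in 0.9% saline; plasma sampled from cephalic vein over 3 h. Drug levels by agar well diffusion bioassay (E. coli ATCC4157 or Proteus providentia XC24) against standard curves in spiked plasma. Samples stored at -70 °C. Half-life = 0.693/β, β the terminal slope of plasma vs time curve.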

[2] = Plasma half-life in rats after intravenous administration; assay type: ADME, organism-based; settings: rat
Summary of the method: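 Male Sprague-Dawley rats were given 20 mg/kg IV in 0.9% saline through an indwelling jugular cannula, which was also used for serial blood sampling. Plasma and cumulative urine (citrate pH 6.5, metabolism cages) were collected over 6 h and stored at -70 °C. Levels were measured by agar well diffusion bioassay against standard curves in plasma or citrate. Half-life = 0.693/β; recovery as % of dose.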

[3] = Plasma half-life in human after intravenous administration; assay type: ADME, organism-based
[4] = tested on: Klebsiella aerogenes; assay: In vitro antibacterial activity against Enterobacter aerogenes C32; assay type: functional
[5] = tested on: Escherichia coli; assay: In vitro antibacterial activity against Escherichia coli EC14; assay type: functional
[6] = tested on: Haemophilus influenzae; assay: In vitro antibacterial activity against Haemophilus influenza C.L; assay type: functional
[7] = tested on: Klebsiella pneumoniae; assay: In vitro antibacterial activity against Klebsiella X26; assay type: functional
[8] = tested on: Pseudomonas aeruginosa; assay: In vitro antibacterial activity against Pseudomonas PS72; assay type: functional
[9] = tested on: Staphylococcus epidermidis; assay: In vitro antibacterial activity against Staphylococcus epidermidis 222; assay type: functional
[10] = tested on: Staphylococcus aureus; assay: In vitro antibacterial activity against Staphylococcus aureus X1.1; assay type: functional
[11] = tested on: Streptococcus pneumoniae; assay: In vitro antibacterial activity against Streptococcus pneumoniae PARK; assay type: functional

| SMILES | half-life [1] | half-life [2] | half-life [3] | MIC [4] | MIC [5] | MIC [6] | MIC [7] | MIC [8] | MIC [9] | MIC [10] | MIC [11] |
| --- | --- | --- | --- | --- | --- | --- | --- | --- | --- | --- | --- |
| CO/N=C(\C(=O)N[C@@H]1C(=O)N2C(C(=O)O)=CCS[C@H]12)c1csc(N)n1 [CEFTIZOXIME] | 44 min | 15 min | 96 min | – | – | – | – | – | – | – | – |
| N#CC1=C(C(=O)O)N2C(=O)[C@@H](NC(=O)/C(=N/OCCBr)c3csc(N)n3)CN2C1 | – | – | – | 0.5 µg/mL (≈ 1.03 µM) | 0.125 µg/mL (≈ 0.258 µM) | 0.125 µg/mL (≈ 0.258 µM) | 0.06 µg/mL (≈ 0.124 µM) | > 128 µg/mL | 4 µg/mL (≈ 8.26 µM) | 8 µg/mL (≈ 16.5 µM) | 0.125 µg/mL (≈ 0.258 µM) |
| CCCO/N=C(/C(=O)N[C@H]1CN2CC(S(C)(=O)=O)=C(C(=O)O)N2C1=O)c1csc(N)n1 | – | – | – | 0.25 µg/mL (≈ 0.529 µM) | 0.125 µg/mL (≈ 0.265 µM) | 0.125 µg/mL (≈ 0.265 µM) | 0.015 µg/mL (≈ 0.0317 µM) | 128 µg/mL (≈ 271 µM) | 16 µg/mL (≈ 33.9 µM) | 8 µg/mL (≈ 16.9 µM) | 0.125 µg/mL (≈ 0.265 µM) |
| CS(=O)(=O)C1=C(C(=O)O)N2C(=O)[C@@H](NC(=O)/C(=N/OCCCl)c3csc(N)n3)CN2C1 | – | – | – | 0.125 µg/mL (≈ 0.254 µM) | 0.125 µg/mL (≈ 0.254 µM) | 0.5 µg/mL (≈ 1.01 µM) | 0.03 µg/mL (≈ 0.0609 µM) | > 128 µg/mL | 32 µg/mL (≈ 64.9 µM) | 16 µg/mL (≈ 32.5 µM) | 0.25 µg/mL (≈ 0.507 µM) |
| CCCO/N=C(/C(=O)N[C@H]1CN2CC(S(=O)(=O)CCC)=C(C(=O)O)N2C1=O)c1csc(N)n1 | – | – | – | 1 µg/mL (≈ 2 µM) | 0.5 µg/mL (≈ 0.999 µM) | 0.5 µg/mL (≈ 0.999 µM) | 0.06 µg/mL (≈ 0.12 µM) | > 128 µg/mL | 32 µg/mL (≈ 63.9 µM) | 16 µg/mL (≈ 32 µM) | 0.125 µg/mL (≈ 0.25 µM) |
| CS(=O)(=O)C1=C(C(=O)O)N2C(=O)[C@@H](NC(=O)/C(=N/OCCCF)c3csc(N)n3)CN2C1 | – | – | – | 0.125 µg/mL (≈ 0.255 µM) | 0.03 µg/mL (≈ 0.0612 µM) | 0.125 µg/mL (≈ 0.255 µM) | 0.03 µg/mL (≈ 0.0612 µM) | 128 µg/mL (≈ 261 µM) | 16 µg/mL (≈ 32.6 µM) | 8 µg/mL (≈ 16.3 µM) | 0.06 µg/mL (≈ 0.122 µM) |
| CS(=O)(=O)C1=C(C(=O)O)N2C(=O)[C@@H](NC(=O)/C(=N/OCCF)c3csc(N)n3)CN2C1 | – | – | – | 0.06 µg/mL (≈ 0.126 µM) | 0.015 µg/mL (≈ 0.0315 µM) | 0.25 µg/mL (≈ 0.525 µM) | 0.03 µg/mL (≈ 0.063 µM) | 128 µg/mL (≈ 269 µM) | 16 µg/mL (≈ 33.6 µM) | 16 µg/mL (≈ 33.6 µM) | 0.06 µg/mL (≈ 0.126 µM) |
| N#CC1=C(C(=O)O)N2C(=O)[C@@H](NC(=O)/C(=N/OCCCl)c3csc(N)n3)CN2C1 | – | – | – | 1 µg/mL (≈ 2.27 µM) | 0.25 µg/mL (≈ 0.568 µM) | 0.5 µg/mL (≈ 1.14 µM) | 0.125 µg/mL (≈ 0.284 µM) | > 128 µg/mL | 16 µg/mL (≈ 36.4 µM) | 32 µg/mL (≈ 72.8 µM) | 0.5 µg/mL (≈ 1.14 µM) |
| CCN1CCN(C(=O)N[C@@H](C(=O)N[C@H]2CN3CC(C#N)=C(C(=O)O)N3C2=O)c2ccccc2)C(=O)C1=O | – | – | – | 2 µg/mL (≈ 3.93 µM) | 1 µg/mL (≈ 1.96 µM) | 0.5 µg/mL (≈ 0.981 µM) | 0.5 µg/mL (≈ 0.981 µM) | 128 µg/mL (≈ 251 µM) | 32 µg/mL (≈ 62.8 µM) | 16 µg/mL (≈ 31.4 µM) | 4 µg/mL (≈ 7.85 µM) |
| C=CCCCO/N=C(/C(=O)N[C@H]1CN2CC(S(C)(=O)=O)=C(C(=O)O)N2C1=O)c1csc(N)n1 | – | – | – | 1 µg/mL (≈ 2.01 µM) | 0.25 µg/mL (≈ 0.501 µM) | 0.25 µg/mL (≈ 0.501 µM) | 0.06 µg/mL (≈ 0.12 µM) | 128 µg/mL (≈ 257 µM) | 8 µg/mL (≈ 16 µM) | 8 µg/mL (≈ 16 µM) | 0.5 µg/mL (≈ 1 µM) |
| Nc1nc(/C(=N\OCCCl)C(=O)N[C@H]2CN3CC(S(=O)(=O)Cc4ccccc4)=C(C(=O)O)N3C2=O)cs1 | – | – | – | 4 µg/mL (≈ 7.03 µM) | 2 µg/mL (≈ 3.51 µM) | 0.5 µg/mL (≈ 0.879 µM) | 0.03 µg/mL (≈ 0.0527 µM) | > 128 µg/mL | 16 µg/mL (≈ 28.1 µM) | 8 µg/mL (≈ 14.1 µM) | 0.06 µg/mL (≈ 0.105 µM) |
| N#CC1=C(C(=O)O)N2C(=O)[C@@H](NC(=O)CSc3ccccc3)CN2C1 | – | – | – | 128 µg/mL (≈ 357 µM) | 32 µg/mL (≈ 89.3 µM) | 32 µg/mL (≈ 89.3 µM) | 16 µg/mL (≈ 44.6 µM) | > 128 µg/mL | 8 µg/mL (≈ 22.3 µM) | 4 µg/mL (≈ 11.2 µM) | 0.5 µg/mL (≈ 1.4 µM) |
| CCCS(=O)(=O)C1=C(C(=O)O)N2C(=O)[C@@H](NC(=O)/C(=N/OCC(F)(F)F)c3csc(N)n3)CN2C1 | – | – | – | 1 µg/mL (≈ 1.85 µM) | 0.25 µg/mL (≈ 0.463 µM) | 0.25 µg/mL (≈ 0.463 µM) | 0.06 µg/mL (≈ 0.111 µM) | > 128 µg/mL | 32 µg/mL (≈ 59.2 µM) | 16 µg/mL (≈ 29.6 µM) | 0.125 µg/mL (≈ 0.231 µM) |
| CS(=O)(=O)C1=C(C(=O)O)N2C(=O)[C@@H](NC(=O)/C(=N/OCCCCCl)c3csc(N)n3)CN2C1 | – | – | – | 2 µg/mL (≈ 3.84 µM) | 1 µg/mL (≈ 1.92 µM) | 1 µg/mL (≈ 1.92 µM) | 0.125 µg/mL (≈ 0.24 µM) | > 128 µg/mL | 32 µg/mL (≈ 61.4 µM) | 32 µg/mL (≈ 61.4 µM) | 0.25 µg/mL (≈ 0.48 µM) |
| C#CCO/N=C(/C(=O)N[C@H]1CN2CC(S(C)(=O)=O)=C(C(=O)O)N2C1=O)c1csc(N)n1 | – | – | – | 0.5 µg/mL (≈ 1.07 µM) | 0.25 µg/mL (≈ 0.534 µM) | 0.25 µg/mL (≈ 0.534 µM) | 0.125 µg/mL (≈ 0.267 µM) | > 128 µg/mL | 32 µg/mL (≈ 68.3 µM) | 32 µg/mL (≈ 68.3 µM) | 0.25 µg/mL (≈ 0.534 µM) |
